What was measured:
Cavia porcellus [1] = organism: Cavia porcellus; experiment: Negative chronotropic activity in isolated guinea pig right atrium.; format: functional, Cardiac atrium
Cavia porcellus [2] = organism: Cavia porcellus; experiment: Effective drug concentration for negative inotropic activity was determined; Range is from 1.35-2.05 (10e-6 M); format: functional, organism-based
In short: (§1)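 Left atria from female guinea pigs (300-400 g) in Tyrode PSS, pH 7.4, 95% O2/5% CO2, 35 °C. Driven at 1 Hz with 0.6-0.8 ms pulses at about 50% threshold voltage; isometric force recorded. Cumulative 0.1-100 µM in DMSO (≤0.3% in bath), each added at steady state. EC50 by Probit log concentration-response analysis (n = 6-8), not calculated when maximum effect <50%.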

Cavia porcellus [3] = organism: Cavia porcellus; experiment: Negative inotropic activity in isolated guinea pig left atrium.; format: functional, Cardiac atrium
Cavia porcellus [4] = organism: Cavia porcellus; experiment: Percent inhibition of calcium-induced contraction on K+-depolarized guinea-pig aortic strip at 5 x 10 e-5M; format: functional; conditions: Aorta
Cavia porcellus [5] = organism: Cavia porcellus; experiment: Effective drug concentration for negative inotropic activity was determined; Range is from 0.41-0.72 (10e-6 M); format: functional; in short: as §1
Cavia porcellus [6] = organism: Cavia porcellus; experiment: Effective drug concentration for negative inotropic activity was determined; Range is from 0.55-0.93 (10e-6 M); format: functional; in short: as §1
Cavia porcellus [7] = organism: Cavia porcellus; experiment: Effective drug concentration for negative inotropic activity was determined; Range is from 0.43-0.56 (10e-6 M); format: functional; in short: as §1
Cavia porcellus [8] = organism: Cavia porcellus; experiment: Effective drug concentration for negative inotropic activity was determined; Range is from 1.03-1.45 (10e-6 M); format: functional; in short: as §1
Cavia porcellus [9] = organism: Cavia porcellus; experiment: Effective drug concentration for negative inotropic activity was determined; Range is from 0.23-0.43 (10e-6 M); format: functional; in short: as §1
Cavia porcellus [10] = organism: Cavia porcellus; experiment: Effective drug concentration for negative inotropic activity was determined; Range is from 1.34-2.19 (10e-6 M); format: functional, organism-based; in short: as §1
Cavia porcellus [11] = organism: Cavia porcellus; experiment: Effective drug concentration for negative inotropic activity was determined; Range is from 1.02-1.98 (10e-6 M); format: functional; in short: as §1
Cavia porcellus [12] = organism: Cavia porcellus; experiment: Effective drug concentration for negative inotropic activity was determined; Range is from 0.65-1.05 (10e-6 M); format: functional; in short: as §1
Cavia porcellus [13] = organism: Cavia porcellus; experiment: Effective drug concentration for negative inotropic activity; Range is from 0.41-0.65 (10e-6 M); format: functional; in short: as §1
Cavia porcellus [14] = organism: Cavia porcellus; experiment: Effective drug concentration for negative inotropic activity was determined; Range is from 0.18-0.30 (10e-6 M); format: functional; in short: as §1
Cavia porcellus [15] = organism: Cavia porcellus; experiment: Effective drug concentration for negative inotropic activity; format: functional; in short: as §1
Cavia porcellus [16] = organism: Cavia porcellus; experiment: Effective drug concentration for negative inotropic activity was determined; Range is from 2.35-3.10 (10e-6 M); format: functional; in short: as §1
Cavia porcellus [17] = organism: Cavia porcellus; experiment: Effective drug concentration for negative inotropic activity was determined; Range is from 0.46-0.92 (10e-6 M); format: functional; in short: as §1
Cavia porcellus [18] = organism: Cavia porcellus; experiment: Effective drug concentration for negative inotropic activity was determined; Range is from 1.35-2.23 (10e-6 M); format: functional, organism-based; in short: as §1
Cavia porcellus [19] = organism: Cavia porcellus; experiment: Effective drug concentration for negative inotropic activity was determined; Range is from 3.67-4.52 (10e-6 M); format: functional, organism-based; in short: as §1
Cavia porcellus [20] = organism: Cavia porcellus; experiment: Effective drug concentration for negative inotropic activity was determined; Range is from 0.61-0.85 (10e-6 M); format: functional; in short: as §1
Cavia porcellus [21] = organism: Cavia porcellus; experiment: Effective drug concentration for negative inotropic activity was determined; Range is from 1.67-2.83 (10e-6 M); format: functional, organism-based; in short: as §1
Cavia porcellus [22] = organism: Cavia porcellus; experiment: Effective drug concentration for negative inotropic activity was determined; Range is from 5.99-7.13 (10e-6 M); format: functional, organism-based; in short: as §1
Cavia porcellus [23] = organism: Cavia porcellus; experiment: Effective drug concentration for negative inotropic activity was determined; Range is from 0.53-0.64 (10e-6 M); format: functional; in short: as §1
Cavia porcellus [24] = organism: Cavia porcellus; experiment: Effective drug concentration (EC30) for negative chronotropic activity was determined; Range is from 0.064-0.075 (10e-6 M); format: functional
Cavia porcellus [25] = organism: Cavia porcellus; experiment: Effective drug concentration for negative inotropic activity was determined; Range is from 0.70-0.85 (10e-6 M); format: functional

Structure (SMILES) | Decrease (Cavia porcellus [1]) [%] | Decrease (Cavia porcellus [3]) [%] | inhibition at 50 µM (Cavia porcellus [4]) [%] | further results
CC1=CSC(O)(c2ccc([N+](=O)[O-])cc2)c2noc(=O)n21 (centres undefined) | 16 | 73 | 19 | EC50 (Cavia porcellus [2]): 1.65 µM
COc1ccc(C2(O)SC=C(C)n3c2noc3=O)cc1 (centres undefined) | 12 | 76 | 18 | EC50 (Cavia porcellus [5]): 0.52 µM
CC1=CSC(O)(c2ccc(C#N)cc2)c2noc(=O)n21 (centres undefined) | 30 | 76 | 13 | EC50 (Cavia porcellus [6]): 0.76 µM
COc1cccc(C2(O)SC=C(C)n3c2noc3=O)c1 (centres undefined) | 16 | 86 | 10 | EC50 (Cavia porcellus [7]): 0.49 µM
CC1=CSC(O)(c2ccc(F)cc2)c2noc(=O)n21 (centres undefined) | 10 | 74 | 8 | EC50 (Cavia porcellus [8]): 1.21 µM
CC1=CSC(O)(c2ccc(Br)cc2)c2noc(=O)n21 (centres undefined) | 18 | 97 | 12 | EC50 (Cavia porcellus [9]): 0.32 µM
CC1=Cn2c(noc2=O)C(O)(c2ccc(Cl)cc2)S1 (centres undefined) | 11 | 71 | 15 | EC50 (Cavia porcellus [10]): 1.72 µM
CC1=C(C)n2c(noc2=O)C(O)(c2ccc(Cl)cc2)S1 (centres undefined) | 19 | 70 | 28 | EC50 (Cavia porcellus [11]): 1.42 µM
CC1=CSC(O)(c2ccc(Cl)cc2)c2noc(=O)n21 (centres undefined) | 18 | 80 | 26 | EC50 (Cavia porcellus [12]): 0.8 µM
O=c1onc2n1-c1ccccc1SC2(O)c1ccc(Cl)cc1 (centres undefined) | 21 | 94 | 40 | EC50 (Cavia porcellus [13]): 0.52 µM
CC1=CSC(O)(c2ccccc2)c2noc(=O)n21 (centres undefined) | 14 | 95 | 4 | EC50 (Cavia porcellus [14]): 0.23 µM
CC1=CSC(OCC(C)C)(c2ccc(Cl)cc2)c2noc(=O)n21 (centres undefined) | 15 | 83 | 37 | EC50 (Cavia porcellus [15]): 0.56 µM
COC1(c2ccc(Cl)cc2)SC=C(C)n2c1noc2=O (centres undefined) | 22 | 62 | 14 | EC50 (Cavia porcellus [15]): 1.54 µM
CC1=CSC(O)(c2ccc(-c3ccccc3)cc2)c2noc(=O)n21 (centres undefined) | 18 | 71 | 9 | EC50 (Cavia porcellus [16]): 2.65 µM
CC1=CSC(O)(c2cccc(Cl)c2)c2noc(=O)n21 (centres undefined) | 34 | 88 | 17 | EC50 (Cavia porcellus [17]): 0.65 µM
CC1=CSC(O)(c2cccc([N+](=O)[O-])c2)c2noc(=O)n21 (centres undefined) | 13 | 68 | 19 | EC50 (Cavia porcellus [18]): 1.76 µM
O=c1onc2n1C=CSC2(O)c1ccc(Cl)cc1 (centres undefined) | 7 | 78 | 10 | EC50 (Cavia porcellus [19]): 4.07 µM
CC1=CSC(O)(c2cccc(C)c2)c2noc(=O)n21 (centres undefined) | 10 | 89 | 12 | EC50 (Cavia porcellus [20]): 0.72 µM
CC1=CSC(O)(c2cccc(C(F)(F)F)c2)c2noc(=O)n21 (centres undefined) | 20 | 96 | 37 | EC50 (Cavia porcellus [21]): 2.17 µM
O=c1onc2n1C=CSC2(O)c1ccccc1 (centres undefined) | 14 | 74 | 11 | EC50 (Cavia porcellus [22]): 6.58 µM
CC1=CSC(O)(c2ccc(C)cc2)c2noc(=O)n21 (centres undefined) | 13 | 82 | 5 | EC50 (Cavia porcellus [23]): 0.57 µM
COc1ccc([C@@H]2Sc3ccccc3N(CCN(C)C)C(=O)[C@@H]2OC(C)=O)cc1 [DILTIAZEM] | 94 | 78 | 88 | EC30 (Cavia porcellus [24]): 0.07 µM; EC50 (Cavia porcellus [25]): 0.79 µM

Reference: ChEMBL document CHEMBL1135531, “Cardiovascular characterization of [1,4]thiazino[3,4-c][1,2,4]oxadiazol-1-one derivatives: selective myocardial calcium channel modulators” (J Med Chem, 2002)
